Measured values as given in ChEMBL document CHEMBL5724801, “EUbOPEN Chemogenomics Library - Multiplex” (2024).
“And” between values parts separate entries of the source, which are not always exact repeats. Identical values can stand only once.

test system: U2OS; assay: Multiplex assay against U2OS; format: toxicity, cell-based; details: human, 12 h, 1 µM, compound concentration 1 uM
In short: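 Phenotypes for tubulin, mitochondrial mass and membrane permeability are expressed as per cents of healthy-nucleus cells. Cells were stained live at seeding with Hoechst33342, BioTracker Green Microtubule Cytoskeleton Dye, MitoTracker Red and Annexin V Alexa Fluor 680, then imaged after compound addition on a CQ1 microscope at 37°C and 5% CO2. Machine-learning gating in CellPathfinder separated Hoechst high-intensity objects from normal cells, divided normal cells by nuclear state (healthy, pyknosed, fragmented) and divided pyknosed cells into mitotic or apoptotic.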

SMILES | Population Apoptotic (%) | Population Fragmented Nuclei (%) | Population Healthy Nuclei (%) | Population Hoechst High Intensity Objects (%) | Population Membrane Permeable-Phenotype (%) | Population Mitochondria Different-Phenotype (%) | Population Mitotic Cells (%) | Population Normal (%) | Population Pyknosed Nuclei (%) | Population Tubulin-Different-Phenotype (%)
COc1ccc(-n2c(C)c([N+](=O)[O-])c3ccc(O)cc32)cc1 | 45.24% and 38.46% | 0.72% and 4.55% | 89.23% and 88.07% | 0% | 2.14% and 5.16% | 0.27% and 4.52% | 54.76% and 61.54% | 100% | 10.05% and 7.39% | 0.8% and 1.29%
CC(C)CC(=O)Nc1cncc(-c2ccc3[nH]nc(-c4nc5c(-c6cccc(F)c6)cncc5[nH]4)c3c2)c1 [LORECIVIVINT] | 45.16% and 22.22% | 2.6% and 2.94% | 88.44% and 83.82% | 0% | 5.23% and 5.26% |  | 54.84% and 77.78% | 100% | 8.96% and 13.24% | 7.84% and 9.65%

same assay, conditions: human, 12 h, 1 µM, compound concentration 1 uM

SMILES | Total Cell Count
COc1ccc(-n2c(C)c([N+](=O)[O-])c3ccc(O)cc32)cc1 | 418 and 176
CC(C)CC(=O)Nc1cncc(-c2ccc3[nH]nc(-c4nc5c(-c6cccc(F)c6)cncc5[nH]4)c3c2)c1 [LORECIVIVINT] | 346 and 136

same assay, conditions: human, 12 h, 10 µM, compound concentration 10 uM

SMILES | Population Apoptotic (%) | Population Fragmented Nuclei (%) | Population Healthy Nuclei (%) | Population Hoechst High Intensity Objects (%) | Population Membrane Permeable-Phenotype (%) | Population Mitochondria Different-Phenotype (%) | Population Mitotic Cells (%) | Population Normal (%) | Population Pyknosed Nuclei (%) | Population Tubulin-Different-Phenotype (%)
COc1ccc(-n2c(C)c([N+](=O)[O-])c3ccc(O)cc32)cc1 | 24.32% and 50% | 1.07% and 1.43% | 90.99% and 84.29% | 0% | 1.42% and 6.78% | 0.47% and 5.08% | 75.68% and 50% | 100% | 7.94% and 14.29% | 4.01% and 0%
CC(C)CC(=O)Nc1cncc(-c2ccc3[nH]nc(-c4nc5c(-c6cccc(F)c6)cncc5[nH]4)c3c2)c1 [LORECIVIVINT] | 60.48% and 43.06% | 3.46% and 6.63% | 55.31% and 53.59% | 0% | 4.46% and 6.19% | 0% and 2.06% | 39.52% and 56.94% | 100% | 41.23% and 39.78% | 8.04% and 1.03%

same assay, conditions: human, 12 h, 10 µM, compound concentration 10 uM

SMILES | Total Cell Count
CC(C)CC(=O)Nc1cncc(-c2ccc3[nH]nc(-c4nc5c(-c6cccc(F)c6)cncc5[nH]4)c3c2)c1 [LORECIVIVINT] | 405 and 181

same assay, conditions: human, 24 h, 1 µM, compound concentration 1 uM

SMILES | Population Apoptotic (%) | Population Fragmented Nuclei (%) | Population Healthy Nuclei (%) | Population Hoechst High Intensity Objects (%) | Population Membrane Permeable-Phenotype (%) | Population Mitochondria Different-Phenotype (%) | Population Mitotic Cells (%) | Population Normal (%) | Population Pyknosed Nuclei (%) | Population Tubulin-Different-Phenotype (%)
COc1ccc(-n2c(C)c([N+](=O)[O-])c3ccc(O)cc32)cc1 | 52.94% and 48% | 1.65% and 2.64% | 89.03% and 86.34% | 0% | 0.62% and 4.08% | 0.21% and 4.08% | 47.06% and 52% | 100% | 9.32% and 11.01% | 1.03% and 1.53%
CC(C)CC(=O)Nc1cncc(-c2ccc3[nH]nc(-c4nc5c(-c6cccc(F)c6)cncc5[nH]4)c3c2)c1 [LORECIVIVINT] | 65.71% and 37.04% | 3.06% and 4.14% | 87.22% and 77.24% | 0.28% and 0% | 2.87% and 3.57% |  | 34.29% and 62.96% | 99.72% and 100% | 9.72% and 18.62% | 5.73% and 4.46%

same assay, conditions: human, 24 h, 1 µM, compound concentration 1 uM

SMILES | Total Cell Count
COc1ccc(-n2c(C)c([N+](=O)[O-])c3ccc(O)cc32)cc1 | 547 and 227
CC(C)CC(=O)Nc1cncc(-c2ccc3[nH]nc(-c4nc5c(-c6cccc(F)c6)cncc5[nH]4)c3c2)c1 [LORECIVIVINT] | 361 and 145

same assay, conditions: human, 24 h, 10 µM, compound concentration 10 uM

SMILES | Population Apoptotic (%) | Population Fragmented Nuclei (%) | Population Healthy Nuclei (%) | Population Hoechst High Intensity Objects (%) | Population Membrane Permeable-Phenotype (%) | Population Mitochondria Different-Phenotype (%) | Population Mitotic Cells (%) | Population Normal (%) | Population Pyknosed Nuclei (%) | Population Tubulin-Different-Phenotype (%)
COc1ccc(-n2c(C)c([N+](=O)[O-])c3ccc(O)cc32)cc1 | 38.64% and 52.38% | 2.67% and 2.78% | 90% and 85.56% | 0% | 1.67% and 3.9% | 0.37% and 3.25% | 61.36% and 47.62% | 100% | 7.33% and 11.67% | 1.67% and 0%
CC(C)CC(=O)Nc1cncc(-c2ccc3[nH]nc(-c4nc5c(-c6cccc(F)c6)cncc5[nH]4)c3c2)c1 [LORECIVIVINT] | 54.77% and 33.33% | 3.76% and 6.3% | 39.53% and 38.24% | 0% | 4.17% and 5.49% | 0.6% and 2.2% | 45.23% and 66.67% | 100% | 56.71% and 55.46% | 10.12% and 3.3%

same assay, conditions: human, 24 h, 10 µM, compound concentration 10 uM

SMILES | Total Cell Count
CC(C)CC(=O)Nc1cncc(-c2ccc3[nH]nc(-c4nc5c(-c6cccc(F)c6)cncc5[nH]4)c3c2)c1 [LORECIVIVINT] | 425 and 238

same assay, conditions: human, 48 h, 1 µM, compound concentration 1 uM

SMILES | Population Apoptotic (%) | Population Fragmented Nuclei (%) | Population Healthy Nuclei (%) | Population Hoechst High Intensity Objects (%) | Population Membrane Permeable-Phenotype (%) | Population Mitochondria Different-Phenotype (%) | Population Mitotic Cells (%) | Population Normal (%) | Population Pyknosed Nuclei (%) | Population Tubulin-Different-Phenotype (%)
COc1ccc(-n2c(C)c([N+](=O)[O-])c3ccc(O)cc32)cc1 | 36.36% and 48.48% | 2.25% and 2.47% | 88.75% and 88.46% | 0% | 0.69% and 2.48% | 0% and 3.42% | 63.64% and 51.52% | 100% | 9% and 9.07% | 0.58% and 1.24%
CC(C)CC(=O)Nc1cncc(-c2ccc3[nH]nc(-c4nc5c(-c6cccc(F)c6)cncc5[nH]4)c3c2)c1 [LORECIVIVINT] | 60.87% and 57% | 5.63% and 2.11% | 42.54% and 27.46% | 0% | 3.31% and 7.69% | 0% and 12.82% | 39.13% and 43% | 100% | 51.83% and 70.42% | 7.95% and 10.26%

same assay, conditions: human, 48 h, 1 µM, compound concentration 1 uM

SMILES | Total Cell Count
COc1ccc(-n2c(C)c([N+](=O)[O-])c3ccc(O)cc32)cc1 | 978 and 364
CC(C)CC(=O)Nc1cncc(-c2ccc3[nH]nc(-c4nc5c(-c6cccc(F)c6)cncc5[nH]4)c3c2)c1 [LORECIVIVINT] | 355 and 142

same assay, conditions: human, 48 h, 10 µM, compound concentration 10 uM

SMILES | Population Apoptotic (%) | Population Fragmented Nuclei (%) | Population Healthy Nuclei (%) | Population Hoechst High Intensity Objects (%) | Population Membrane Permeable-Phenotype (%) | Population Mitochondria Different-Phenotype (%) | Population Mitotic Cells (%) | Population Normal (%) | Population Pyknosed Nuclei (%) | Population Tubulin-Different-Phenotype (%)
COc1ccc(-n2c(C)c([N+](=O)[O-])c3ccc(O)cc32)cc1 | 56.82% and 55.26% | 3.3% and 3.1% | 87.91% and 83.79% | 0% | 0.91% and 4.12% | 0.11% and 3.7% | 43.18% and 44.74% | 100% | 8.79% and 13.1% | 1.7% and 2.88%
CC(C)CC(=O)Nc1cncc(-c2ccc3[nH]nc(-c4nc5c(-c6cccc(F)c6)cncc5[nH]4)c3c2)c1 [LORECIVIVINT] | 66.91% and 37.27% | 5.11% and 2.77% | 33.11% and 33.6% | 0% | 5.37% and 9.41% | 1.34% and 1.18% | 33.09% and 62.73% | 100% | 61.78% and 63.64% | 

same assay, conditions: human, 48 h, 10 µM, compound concentration 10 uM

SMILES | Total Cell Count
CC(C)CC(=O)Nc1cncc(-c2ccc3[nH]nc(-c4nc5c(-c6cccc(F)c6)cncc5[nH]4)c3c2)c1 [LORECIVIVINT] | 450 and 253
